According to ChEMBL document CHEMBL4118199 (J Med Chem, 2018):

Assays:
Homo sapiens [1] = organism: Homo sapiens; experiment: Selectivity ratio of IC50 for human 20S constitutive proteasome beta-5 to IC50 for human 20S constitutive proteasome beta-2
[2] = target: T1, Proteasome subunit beta type-8 (Homo sapiens, UniProt P28062); experiment: Inhibition of human 20S immunoproteasome beta-5 using Suc-LLVY-AMC as substrate after 60 mins by fluorescence assay
T1 sequence (P28062 whole entry): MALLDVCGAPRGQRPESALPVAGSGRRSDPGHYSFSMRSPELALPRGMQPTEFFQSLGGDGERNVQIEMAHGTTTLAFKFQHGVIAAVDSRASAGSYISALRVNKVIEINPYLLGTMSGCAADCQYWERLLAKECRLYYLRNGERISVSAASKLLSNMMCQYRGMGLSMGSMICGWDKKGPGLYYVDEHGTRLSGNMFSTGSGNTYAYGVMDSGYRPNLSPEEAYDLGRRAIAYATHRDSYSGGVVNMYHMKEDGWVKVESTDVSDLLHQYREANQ
How it was run: (§1)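 Purified 20S proteasome (final 2.5 nM) in kit assay buffer. Inhibitors preincubated 60 min at ambient temperature with shaking, final concentrations 0.1 nM–400 µM. Fluorogenic substrate at final 100 µM. Fluorescence (ex 360 nm, em 460 nm) read kinetically for 2 h at 25 °C. Duplicates, three repetitions. IC50 obtained from a Hill-equation fit of % residual activity against log concentration.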

[3] = Stability in pH 8 PBS buffer at 1 mM after 2 hrs by HPLC analysis; assay type: physicochemical; conditions: read-out: Stability
How it was run: (§2)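 Compound in DMSO added to 1x PBS adjusted with HCl/NaOH to pH 6.5, 7.4 or 8.0, giving about 1 mM final. Sulfonyl fluoride hydrolysis followed by analytical HPLC over 12 h. Peak measured right after buffer addition set as 0 h reference. Reported as residual % of intact R-SO2F.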

[4] = Stability in pH 6.5 PBS buffer at 1 mM after 12 hrs by HPLC analysis; assay type: physicochemical; conditions: read-out: Stability; how it was run: as §2
[5] = target: T2, Proteasome Macropain subunit MB1 (Homo sapiens, UniProt P28074); experiment: Inhibition of human 20S constitutive proteasome beta-5 using Suc-LLVY-AMC as substrate after 60 mins by fluorescence assay
T2 sequence (P28074 whole entry): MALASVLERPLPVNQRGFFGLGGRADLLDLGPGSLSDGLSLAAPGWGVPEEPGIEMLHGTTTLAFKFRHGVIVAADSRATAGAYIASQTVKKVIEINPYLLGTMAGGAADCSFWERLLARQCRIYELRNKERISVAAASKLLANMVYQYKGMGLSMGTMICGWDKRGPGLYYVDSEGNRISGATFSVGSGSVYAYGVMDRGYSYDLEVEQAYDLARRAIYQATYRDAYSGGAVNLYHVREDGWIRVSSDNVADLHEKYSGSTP
How it was run: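 Inhibitors preincubated 60 min at ambient temperature with shaking, final concentrations 0.1 nM–400 µM. Fluorogenic substrate at final 100 µM. Duplicates, three repetitions. IC50 obtained from a Hill-equation fit of % residual activity against log concentration.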

[6] = target: T3, Proteasome subunit beta type-10 (Homo sapiens, UniProt P40306); experiment: Inhibition of human 20S immunoproteasome beta-2 using Bz-VGR-AMC as substrate after 60 mins by fluorescence assay; how it was run: as §1
T3 sequence (P40306 whole entry): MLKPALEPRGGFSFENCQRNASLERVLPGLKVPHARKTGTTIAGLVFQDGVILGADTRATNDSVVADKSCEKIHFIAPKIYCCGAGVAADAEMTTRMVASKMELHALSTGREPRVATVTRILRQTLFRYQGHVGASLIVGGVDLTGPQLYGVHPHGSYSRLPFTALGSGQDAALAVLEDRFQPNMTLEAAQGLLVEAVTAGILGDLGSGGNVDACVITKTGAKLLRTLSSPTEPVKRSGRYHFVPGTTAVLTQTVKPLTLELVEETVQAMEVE

Homo sapiens [7] = organism: Homo sapiens; experiment: Selectivity ratio of IC50 for human 20S immunoproteasome beta-5 to IC50 for human 20S immunoproteasome beta-2
[8] = Stability in pH 7.4 PBS buffer at 1 mM after 6 hrs by HPLC analysis; assay type: physicochemical; conditions: read-out: Stability; how it was run: as §2
[9] = Stability in pH 7.4 PBS buffer at 1 mM after 1 hr by HPLC analysis; assay type: physicochemical; conditions: read-out: Stability; how it was run: as §2

| SMILES | Ratio IC50 (Homo sapiens [1]) | IC50 [2] | remaining at 2 h, 1000 µM [3] | remaining at 12 h, 1000 µM [4] | IC50 [5] | IC50 [6] | Ratio IC50 (Homo sapiens [7]) | remaining at 6 h, 1000 µM [8] | remaining at 1 h, 1000 µM [9] |
| --- | --- | --- | --- | --- | --- | --- | --- | --- | --- |
| CC(C)C[C@H](NC(=O)[C@H](CC(C)C)NC(=O)[C@H](Cc1ccccc1)NC(=O)OCc1ccccc1)C(=O)N[C@@H](CCCNC(=N)N)CS(=O)(=O)F | 45 | 6.7 µM | 50% | 75% | 6.7 µM | 0.4 µM | 17 | ≥ 50% | 90% |
| CC(C)C[C@H](NC(=O)[C@H](Cc1ccccc1)N=[N+]=[N-])C(=O)N[C@@H](CC(C)C)C(=O)N[C@H](/C=C/S(C)(=O)=O)Cc1ccc(CN)cc1 |  | 1.8 µM |  |  |  | 0.0275 µM |  |  |  |
| CC(C)C[C@H](NC(=O)OCc1ccccc1)C(=O)N[C@@H](CC(C)C)C(=O)N[C@@H](CC(C)C)C(=O)N[C@@H](CCCNC(=N)N)CS(=O)(=O)F | 50 | 14 µM | 50% | 75% | 10 µM | 1.11 µM | 13 | ≥ 50% | 90% |
| CC(C)C[C@H](NC(=O)[C@H](CC(C)C)NC(=O)[C@@H](N)Cc1ccccc1)C(=O)N[C@@H](Cc1ccc(N)cc1)CS(=O)(=O)F | 4.3 | 0.45 µM | 50% | 75% | 0.95 µM | 0.2 µM | 2.3 | ≥ 50% | 90% |
| CC(C)C[C@H](NC(=O)[C@H](CC(C)C)NC(=O)[C@@H](N)Cc1ccccc1)C(=O)N[C@@H](CCCCN)CS(=O)(=O)F | > 1000 | > 100 µM | 50% | 75% | > 100 µM | 0.3 µM | > 1000 | ≥ 50% | 90% |
| CC(C)C[C@H](NC(=O)[C@H](CC(C)C)NC(=O)[C@@H](N)Cc1ccccc1)C(=O)N[C@@H](CCCNC(=N)N)CS(=O)(=O)F | 560 | > 100 µM | 50% | 75% | 140 µM | 0.21 µM | > 1000 | ≥ 50% | 90% |
| CC(=O)N[C@@H](Cc1ccccc1)C(=O)N[C@@H](CC(C)C)C(=O)N[C@@H](CC(C)C)C(=O)N[C@@H](CCCCN)CS(=O)(=O)F | 300 |  | 50% | 75% | > 100 µM |  |  | ≥ 50% | 90% |
| CC(C)C[C@H](NC(=O)[C@H](CC(C)C)NC(=O)[C@@H](N)Cc1ccccc1)C(=O)N[C@@H](Cc1ccc(CN)cc1)CS(=O)(=O)F | 900 | 137 µM | 50% | 75% | 125 µM | 0.36 µM | 380 | ≥ 50% | 90% |
| CC(C)C[C@H](NC(=O)[C@H](Cc1ccccc1)N=[N+]=[N-])C(=O)N[C@@H](CC(C)C)C(=O)N[C@@H](Cc1ccc(N)cc1)CS(=O)(=O)F |  |  | 50% | 75% |  |  |  | ≥ 50% | 90% |
| CC(=O)N[C@@H](Cc1ccccc1)C(=O)N[C@@H](CC(C)C)C(=O)N[C@@H](CC(C)C)C(=O)N[C@@H](Cc1ccc(CN)cc1)CS(=O)(=O)F | 150 | 17.2 µM | 50% | 75% | 18 µM | 0.395 µM | 44 | ≥ 50% | 90% |
| CC(C)C[C@H](NC(=O)[C@H](Cc1ccccc1)N=[N+]=[N-])C(=O)N[C@@H](CC(C)C)C(=O)N[C@@H](CCCNC(=N)N)CS(=O)(=O)F | 110 |  | 50% | 75% | 39 µM |  |  | ≥ 50% | 90% |
| CC(C)C[C@H](NC(=O)[C@H](Cc1ccccc1)N=[N+]=[N-])C(=O)N[C@@H](CC(C)C)C(=O)N[C@@H](CCCCN)CS(=O)(=O)F | 96 |  | 50% | 75% | 67 µM |  |  | ≥ 50% | 90% |
| CC(=O)N[C@@H](Cc1ccccc1)C(=O)N[C@@H](CC(C)C)C(=O)N[C@@H](CC(C)C)C(=O)N[C@@H](CCCNC(=N)N)CS(=O)(=O)F | 70 |  | 50% | 75% | 69 µM |  |  | ≥ 50% | 90% |
| CC(C)C[C@H](NC(=O)[C@H](CC(C)C)NC(=O)[C@H](Cc1ccccc1)NC(=O)OC(C)(C)C)C(=O)N[C@@H](CCCNC(=N)N)CS(=O)(=O)F | 40 |  | 50% | 75% | 27.8 µM |  |  | ≥ 50% | 90% |
| CC(C)C[C@H](NC(=O)[C@H](Cc1ccccc1)N=[N+]=[N-])C(=O)N[C@@H](CC(C)C)C(=O)N[C@@H](Cc1ccc(CN)cc1)CS(=O)(=O)F | 66 | 3.1 µM | 50% | 75% | 8.9 µM | 0.13 µM | 24 | ≥ 50% | 90% |
| CC(=O)N[C@@H](Cc1ccccc1)C(=O)N[C@@H](CC(C)C)C(=O)N[C@@H](CC(C)C)C(=O)N[C@@H](Cc1ccc(N)cc1)CS(=O)(=O)F | 0.1 |  | 50% | 75% | 0.21 µM |  |  | ≥ 50% | 90% |
